From ChEMBL document CHEMBL3045650, “Design, synthesis, and 3D-QSAR analysis of novel 1,3,4-oxadiazol-2(3H)-ones as protoporphyrinogen oxidase inhibitors” (J Agric Food Chem, 2010)

test system: Rumex acetosa; assay: Post-emergence herbicidal activity against Rumex acetosa assessed as growth inhibition at emulsified concentrate of 37.5 g/ai ha after 15 days by greenhouse test; type: functional

Compound | inhibition (INH) [%]
CC(C)OC(=O)CSc1nc2cc(-n3nc(C(C)(C)C)oc3=O)c(F)cc2s1 | 50
CCCOC(=O)CSc1nc2cc(-n3nc(C(C)(C)C)oc3=O)c(F)cc2s1 | 50

test system: Rumex acetosa; assay: Post-emergence herbicidal activity against Rumex acetosa assessed as growth inhibition at emulsified concentrate of 75 g/ai ha after 15 days by greenhouse test; type: functional

Compound | inhibition (INH) [%]
CC(C)OC(=O)CSc1nc2cc(-n3nc(C(C)(C)C)oc3=O)c(F)cc2s1 | 60
CCCOC(=O)CSc1nc2cc(-n3nc(C(C)(C)C)oc3=O)c(F)cc2s1 | 60

test system: Amaranthus retroflexus; assay: Post-emergence herbicidal activity against Amaranthus retroflexus assessed as growth inhibition at emulsified concentrate of 37.5 g/ai ha after 15 days by greenhouse test; type: functional
Method in brief: (§1)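 Compounds were made up as 100 g/L emulsifiable concentrates in DMF with Tween-80, then diluted in water. About 20 seeds were sown 1-3 cm deep in pots and grown in a greenhouse at 15-30 °C and 50% relative humidity. Sprays were applied postemergence at the two-leaf stage. Untreated and DMF + Tween-80 solvent controls were included. Injury was scored visually 15 days after treatment, with three replicates per treatment.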

Compound | inhibition (INH) [%]
CC(C)OC(=O)CSc1nc2cc(-n3nc(C(C)(C)C)oc3=O)c(F)cc2s1 | 0
CCCOC(=O)CSc1nc2cc(-n3nc(C(C)(C)C)oc3=O)c(F)cc2s1 | 0

test system: Abutilon theophrasti; assay: Post-emergence herbicidal activity against Abutilon theophrasti (velvetleaf) assessed as growth inhibition at emulsified concentrate of 37.5 g/ai ha after 15 days by greenhouse test; type: functional

Compound | inhibition (INH) [%]
CC(C)OC(=O)CSc1nc2cc(-n3nc(C(C)(C)C)oc3=O)c(F)cc2s1 | 0
CCCOC(=O)CSc1nc2cc(-n3nc(C(C)(C)C)oc3=O)c(F)cc2s1 | 0

test system: Brassica juncea; assay: Post-emergence herbicidal activity against Brassica juncea assessed as growth inhibition at emulsified concentrate of 150 g/ai ha after 15 days by greenhouse test; type: functional
Method in brief: (§2)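 About 20 seeds sown 1–3 cm deep, grown at 15–30 °C and 50% RH. Dicot seedlings sprayed postemergence at the two-leaf stage with a 100 g/L emulsifiable concentrate (DMF/Tween-80) diluted in water, 150 g ai/ha. Untreated and solvent controls included. Visual rating at 15 days, three replicates.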

Compound | inhibition (INH) [%]
CC(C)OC(=O)CSc1nc2cc(-n3nc(C(C)(C)C)oc3=O)c(F)cc2s1 | 40
CCCOC(=O)CSc1nc2cc(-n3nc(C(C)(C)C)oc3=O)c(F)cc2s1 | 50

test system: Polygonum humifusum; assay: Post-emergence herbicidal activity against Polygonum humifusum assessed as growth inhibition at emulsified concentrate of 150 g/ai ha after 15 days by greenhouse test; type: functional

Compound | inhibition (INH) [%]
CC(C)OC(=O)CSc1nc2cc(-n3nc(C(C)(C)C)oc3=O)c(F)cc2s1 | 60
CCCOC(=O)CSc1nc2cc(-n3nc(C(C)(C)C)oc3=O)c(F)cc2s1 | 80

test system: Cyperus iria; assay: Post-emergence herbicidal activity against Cyperus iria assessed as growth inhibition at emulsified concentrate of 37.5 g/ai ha after 15 days by greenhouse test; type: functional

Compound | inhibition (INH) [%]
CC(C)OC(=O)CSc1nc2cc(-n3nc(C(C)(C)C)oc3=O)c(F)cc2s1 | 50
CCCOC(=O)CSc1nc2cc(-n3nc(C(C)(C)C)oc3=O)c(F)cc2s1 | 40

test system: Eclipta prostrata; assay: Post-emergence herbicidal activity against Eclipta prostrata assessed as growth inhibition at emulsified concentrate of 75 g/ai ha after 15 days by greenhouse test; type: functional; method in brief: as §1

Compound | inhibition (INH) [%]
CC(C)OC(=O)CSc1nc2cc(-n3nc(C(C)(C)C)oc3=O)c(F)cc2s1 | 0
CCCOC(=O)CSc1nc2cc(-n3nc(C(C)(C)C)oc3=O)c(F)cc2s1 | 40

test system: Brassica juncea; assay: Post-emergence herbicidal activity against Brassica juncea assessed as growth inhibition at emulsified concentrate of 37.5 g/ai ha after 15 days by greenhouse test; type: functional; method in brief: as §1

Compound | inhibition (INH) [%]
CC(C)OC(=O)CSc1nc2cc(-n3nc(C(C)(C)C)oc3=O)c(F)cc2s1 | 40
CCCOC(=O)CSc1nc2cc(-n3nc(C(C)(C)C)oc3=O)c(F)cc2s1 | 50

test system: Echinochloa crus-galli; assay: Post-emergence herbicidal activity against Echinochloa crus-galli (barnyard grass) assessed as growth inhibition at emulsified concentrate of 150 g/ai ha after 15 days by greenhouse test; type: functional
Method in brief: (§3)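 About 20 seeds sown 1–3 cm deep, grown at 15–30 °C and 50% RH. Monocot seedlings sprayed postemergence at the one-leaf stage with a 100 g/L emulsifiable concentrate (DMF/Tween-80) diluted in water, 150 g ai/ha. Untreated and solvent controls included. Visual rating at 15 days, three replicates.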

Compound | inhibition (INH) [%]
CC(C)OC(=O)CSc1nc2cc(-n3nc(C(C)(C)C)oc3=O)c(F)cc2s1 | 0
CCCOC(=O)CSc1nc2cc(-n3nc(C(C)(C)C)oc3=O)c(F)cc2s1 | 0

test system: Cyperus iria; assay: Post-emergence herbicidal activity against Cyperus iria assessed as growth inhibition at emulsified concentrate of 75 g/ai ha after 15 days by greenhouse test; type: functional

Compound | inhibition (INH) [%]
CC(C)OC(=O)CSc1nc2cc(-n3nc(C(C)(C)C)oc3=O)c(F)cc2s1 | 50
CCCOC(=O)CSc1nc2cc(-n3nc(C(C)(C)C)oc3=O)c(F)cc2s1 | 40

test system: Cyperus iria; assay: Post-emergence herbicidal activity against Cyperus iria assessed as growth inhibition at emulsified concentrate of 150 g/ai ha after 15 days by greenhouse test; type: functional

Compound | inhibition (INH) [%]
CC(C)OC(=O)CSc1nc2cc(-n3nc(C(C)(C)C)oc3=O)c(F)cc2s1 | 60
CCCOC(=O)CSc1nc2cc(-n3nc(C(C)(C)C)oc3=O)c(F)cc2s1 | 60

test system: Eclipta prostrata; assay: Post-emergence herbicidal activity against Eclipta prostrata assessed as growth inhibition at emulsified concentrate of 37.5 g/ai ha after 15 days by greenhouse test; type: functional; method in brief: as §1

Compound | inhibition (INH) [%]
CC(C)OC(=O)CSc1nc2cc(-n3nc(C(C)(C)C)oc3=O)c(F)cc2s1 | 0
CCCOC(=O)CSc1nc2cc(-n3nc(C(C)(C)C)oc3=O)c(F)cc2s1 | 0

test system: Polygonum humifusum; assay: Post-emergence herbicidal activity against Polygonum humifusum assessed as growth inhibition at emulsified concentrate of 37.5 g/ai ha after 15 days by greenhouse test; type: functional

Compound | inhibition (INH) [%]
CC(C)OC(=O)CSc1nc2cc(-n3nc(C(C)(C)C)oc3=O)c(F)cc2s1 | 40
CCCOC(=O)CSc1nc2cc(-n3nc(C(C)(C)C)oc3=O)c(F)cc2s1 | 60

test system: Polygonum humifusum; assay: Post-emergence herbicidal activity against Polygonum humifusum assessed as growth inhibition at emulsified concentrate of 75 g/ai ha after 15 days by greenhouse test; type: functional

Compound | inhibition (INH) [%]
CC(C)OC(=O)CSc1nc2cc(-n3nc(C(C)(C)C)oc3=O)c(F)cc2s1 | 40
CCCOC(=O)CSc1nc2cc(-n3nc(C(C)(C)C)oc3=O)c(F)cc2s1 | 70

test system: Brassica juncea; assay: Post-emergence herbicidal activity against Brassica juncea assessed as growth inhibition at emulsified concentrate of 75 g/ai ha after 15 days by greenhouse test; type: functional; method in brief: as §1

Compound | inhibition (INH) [%]
CC(C)OC(=O)CSc1nc2cc(-n3nc(C(C)(C)C)oc3=O)c(F)cc2s1 | 50
CCCOC(=O)CSc1nc2cc(-n3nc(C(C)(C)C)oc3=O)c(F)cc2s1 | 50

test system: Poa annua; assay: Post-emergence herbicidal activity against Poa annua assessed as growth inhibition at emulsified concentrate of 150 g/ai ha after 15 days by greenhouse test; type: functional; method in brief: as §3

Compound | inhibition (INH) [%]
CC(C)OC(=O)CSc1nc2cc(-n3nc(C(C)(C)C)oc3=O)c(F)cc2s1 | 0
CCCOC(=O)CSc1nc2cc(-n3nc(C(C)(C)C)oc3=O)c(F)cc2s1 | 0

test system: Eclipta prostrata; assay: Post-emergence herbicidal activity against Eclipta prostrata assessed as growth inhibition at emulsified concentrate of 150 g/ai ha after 15 days by greenhouse test; type: functional; method in brief: as §2

Compound | inhibition (INH) [%]
CC(C)OC(=O)CSc1nc2cc(-n3nc(C(C)(C)C)oc3=O)c(F)cc2s1 | 70
CCCOC(=O)CSc1nc2cc(-n3nc(C(C)(C)C)oc3=O)c(F)cc2s1 | 90

test system: Abutilon theophrasti; assay: Post-emergence herbicidal activity against Abutilon theophrasti (velvetleaf) assessed as growth inhibition at emulsified concentrate of 150 g/ai ha after 15 days by greenhouse test; type: functional

Compound | inhibition (INH) [%]
CC(C)OC(=O)CSc1nc2cc(-n3nc(C(C)(C)C)oc3=O)c(F)cc2s1 | 0
CCCOC(=O)CSc1nc2cc(-n3nc(C(C)(C)C)oc3=O)c(F)cc2s1 | 0

test system: Digitaria sanguinalis; assay: Post-emergence herbicidal activity against Digitaria sanguinalis (hairy crabgrass) assessed as growth inhibition at emulsified concentrate of 150 g/ai ha after 15 days by greenhouse test; type: functional; method in brief: as §3

Compound | inhibition (INH) [%]
CC(C)OC(=O)CSc1nc2cc(-n3nc(C(C)(C)C)oc3=O)c(F)cc2s1 | 0
CCCOC(=O)CSc1nc2cc(-n3nc(C(C)(C)C)oc3=O)c(F)cc2s1 | 0

test system: Amaranthus retroflexus; assay: Post-emergence herbicidal activity against Amaranthus retroflexus assessed as growth inhibition at emulsified concentrate of 150 g/ai ha after 15 days by greenhouse test; type: functional; method in brief: as §2

Compound | inhibition (INH) [%]
CC(C)OC(=O)CSc1nc2cc(-n3nc(C(C)(C)C)oc3=O)c(F)cc2s1 | 90
CCCOC(=O)CSc1nc2cc(-n3nc(C(C)(C)C)oc3=O)c(F)cc2s1 | 100

test system: Abutilon theophrasti; assay: Post-emergence herbicidal activity against Abutilon theophrasti (velvetleaf) assessed as growth inhibition at emulsified concentrate of 75 g/ai ha after 15 days by greenhouse test; type: functional

Compound | inhibition (INH) [%]
CC(C)OC(=O)CSc1nc2cc(-n3nc(C(C)(C)C)oc3=O)c(F)cc2s1 | 0
CCCOC(=O)CSc1nc2cc(-n3nc(C(C)(C)C)oc3=O)c(F)cc2s1 | 0

biological target: T1, Protoporphyrinogen oxidase (Homo sapiens, UniProt P50336); assay: Inhibition of Homo sapiens (human) recombinant protoporphyrinogen oxidase expressed in Escherichia coli JM109 assessed as oxidation of protoporphyrinogen IX substrate by fluorescence assay
T1 sequence (P50336 whole entry): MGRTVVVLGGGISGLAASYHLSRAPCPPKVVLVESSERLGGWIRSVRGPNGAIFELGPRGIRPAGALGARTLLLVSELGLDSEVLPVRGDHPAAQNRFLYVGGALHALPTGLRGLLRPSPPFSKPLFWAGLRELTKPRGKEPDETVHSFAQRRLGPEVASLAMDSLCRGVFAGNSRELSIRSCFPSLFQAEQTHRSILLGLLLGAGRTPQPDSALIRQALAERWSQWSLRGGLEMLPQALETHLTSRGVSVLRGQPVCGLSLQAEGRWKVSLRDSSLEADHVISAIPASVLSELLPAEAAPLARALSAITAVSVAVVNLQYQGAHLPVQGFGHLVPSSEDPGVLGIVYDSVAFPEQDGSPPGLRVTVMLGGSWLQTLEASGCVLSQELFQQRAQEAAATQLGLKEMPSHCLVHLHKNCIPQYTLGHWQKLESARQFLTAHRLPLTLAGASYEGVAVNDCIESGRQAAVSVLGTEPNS

Compound | Ki [nM]
CC(C)OC(=O)CSc1nc2cc(-n3nc(C(C)(C)C)oc3=O)c(F)cc2s1 | 1170
CCCOC(=O)CSc1nc2cc(-n3nc(C(C)(C)C)oc3=O)c(F)cc2s1 | 700

test system: Rumex acetosa; assay: Post-emergence herbicidal activity against Rumex acetosa assessed as growth inhibition at emulsified concentrate of 150 g/ai ha after 15 days by greenhouse test; type: functional

Compound | inhibition (INH) [%]
CC(C)OC(=O)CSc1nc2cc(-n3nc(C(C)(C)C)oc3=O)c(F)cc2s1 | 70
CCCOC(=O)CSc1nc2cc(-n3nc(C(C)(C)C)oc3=O)c(F)cc2s1 | 70

test system: Amaranthus retroflexus; assay: Post-emergence herbicidal activity against Amaranthus retroflexus assessed as growth inhibition at emulsified concentrate of 75 g/ai ha after 15 days by greenhouse test; type: functional; method in brief: as §1

Compound | inhibition (INH) [%]
CC(C)OC(=O)CSc1nc2cc(-n3nc(C(C)(C)C)oc3=O)c(F)cc2s1 | 85
CCCOC(=O)CSc1nc2cc(-n3nc(C(C)(C)C)oc3=O)c(F)cc2s1 | 60
